The source of these data is article PMC5126733 (Journal of medicinal chemistry, 2015).

The target in series [1] is T1, recombinant human aromatase (CYP19) (Homo sapiens, UniProt P11511).
T1 sequence (P11511 1-503): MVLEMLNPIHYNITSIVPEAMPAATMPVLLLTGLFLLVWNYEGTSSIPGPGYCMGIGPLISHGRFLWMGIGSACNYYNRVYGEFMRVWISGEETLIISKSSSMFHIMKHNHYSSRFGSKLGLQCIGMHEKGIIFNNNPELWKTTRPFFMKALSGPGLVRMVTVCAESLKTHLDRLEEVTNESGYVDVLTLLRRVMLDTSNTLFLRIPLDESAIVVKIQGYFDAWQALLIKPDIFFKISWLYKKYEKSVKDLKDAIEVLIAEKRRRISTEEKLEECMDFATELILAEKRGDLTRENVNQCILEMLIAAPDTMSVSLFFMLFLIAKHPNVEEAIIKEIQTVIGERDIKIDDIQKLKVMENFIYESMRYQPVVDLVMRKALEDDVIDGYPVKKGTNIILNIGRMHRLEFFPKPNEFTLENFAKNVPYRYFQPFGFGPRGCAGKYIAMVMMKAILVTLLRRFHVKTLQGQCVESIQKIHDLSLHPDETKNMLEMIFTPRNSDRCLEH
Description: Inhibition of recombinant human aromatase. The settings on record: ratio of aromatase IC50 values vs compound 7. The class given is biochemical.

Series [2] deals with progesterone receptor (PGR) mRNA expression in MCF-7 human breast cancer cells. Description: Antagonism of β-estradiol. Particulars: MCF-7 cells, 1 μM compound, 10 nM E2, 24 h. Format: cell-based. An outline of the steps:
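MCF-7 cells were grown in MEM with 10% FBS at 37 °C in 5% CO2, then preconditioned 72 h in charcoal-stripped FBS. They were treated 24 h with 1 μM test compound, vehicle (0.1% methanol) or a positive-control antiestrogen, all with 10 nM E2. PGR mRNA was measured by TaqMan RT-qPCR (40 cycles), normalized to GAPDH by 2−ΔΔCt, and expressed as % of E2-stimulated expression.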

The target of a further series is T2, recombinant human ER-α (Homo sapiens, UniProt P03372).
T2 sequence (P03372 1-595): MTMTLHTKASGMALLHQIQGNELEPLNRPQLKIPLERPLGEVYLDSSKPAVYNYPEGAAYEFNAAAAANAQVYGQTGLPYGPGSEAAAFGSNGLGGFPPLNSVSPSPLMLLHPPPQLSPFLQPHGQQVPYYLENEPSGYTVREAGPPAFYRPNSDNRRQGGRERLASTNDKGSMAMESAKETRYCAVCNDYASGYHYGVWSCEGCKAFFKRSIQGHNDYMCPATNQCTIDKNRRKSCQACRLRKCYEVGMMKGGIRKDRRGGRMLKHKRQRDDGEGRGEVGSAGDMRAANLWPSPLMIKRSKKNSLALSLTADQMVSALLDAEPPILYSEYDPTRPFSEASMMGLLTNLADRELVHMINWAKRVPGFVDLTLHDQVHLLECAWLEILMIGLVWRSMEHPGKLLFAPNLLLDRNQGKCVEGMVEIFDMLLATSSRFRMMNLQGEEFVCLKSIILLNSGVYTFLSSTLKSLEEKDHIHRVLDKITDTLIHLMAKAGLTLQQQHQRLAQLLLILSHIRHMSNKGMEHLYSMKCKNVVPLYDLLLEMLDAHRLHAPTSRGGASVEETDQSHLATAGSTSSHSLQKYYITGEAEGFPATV
Particulars: at 100 μM compound; compound 7; cited from earlier work.

The subject of another series is ER in MCF-7-2a cells. Particulars: cited from earlier work.
The conditions of series [3]: combination arm (with tamoxifen) of the ATAC trial; cited from earlier work.
Series [4] has as its system postmenopausal women with breast cancer. The settings on record: five-year ATAC trial, anastrozole alone compared to tamoxifen alone; cited from earlier work.

As to `Oc1ccc(C(=C(Cn2ccnc2)c2ccccc2)c2ccc(O)cc2)cc1` [Compound 12, 4,4'-(3-(1H-Imidazol-1-yl)-2-phenylprop-1-ene-1,1-diyl)diphenol], the “fold improvement in aromatase inhibitory activity compared with 7” value in series [1] is given as above 5000 fold. Further, in series [2], the “PGR mRNA expression level in the presence of 10 nM E2 (E2 alone = 100%)” value (shortened to “PGR mRNA expression level … (E2 alone = 100%)”) is recorded as 26-31%.

Take `Oc1ccc(C(=C(Cn2ccnc2)c2ccc(O)c(F)c2)c2ccc(O)cc2)cc1` [Compound 18b, 4,4'-(2-(3-Fluoro-4-hydroxyphenyl)-3-(1H-imidazol-1-yl)prop-1-ene-1,1-diyl)diphenol]: in series [2], the “PGR mRNA expression level … (E2 alone = 100%)” value was 26-31%. Regarding `CCC(=C(c1ccc(O)cc1)c1ccc(O)cc1)c1ccccc1` [Compound 7], on recombinant human ER-α, the ER-α percent competition is reported as 80% competition. Besides, in the series on ER in MCF-7-2a cells, the ER antagonist/agonist character result is listed as “good ER antagonist without significant agonistic side effects”. Turning to Endoxifen, the “PGR mRNA expression level … (E2 alone = 100%)” value in series [2] is recorded as 10%. Same read-out and setting: as for `Nc1ccc(C(Cn2ccnc2)=C(c2ccc(O)cc2)c2ccc(O)cc2)cc1` [Compound 26, 4,4'-(2-(4-Aminophenyl)-3-(1H-imidazol-1-yl)prop-1-ene-1,1-diyl)diphenol], the figure is 26-31%. Same read-out and setting: with `Oc1ccc(C(Cn2ccnc2)=C(c2ccc(O)cc2)c2ccc(O)cc2)cc1` [Compound 18a, 4,4',4”-(3-(1H-Imidazol-1-yl)prop-1-ene-1,1,2-triyl)triphenol] the figure was 26-31%.

Take `CC(C)(C#N)c1cc(Cn2cncn2)cc(C(C)(C)C#N)c1` [anastrozole]: in series [3], the “lowering of serum concentration of anastrozole in the combination arm” value is reported as 27%. For the same compound, in series [4], the “improvement of disease-free survival” value was 13%, the “reduction in occurrence of contralateral breast cancer” value was 42%, the “reduction in risk of distant metastasis” value was 14% and the “reduction in the time-to-recurrence” value is reported as 21%.
